Results from different studies.
Compare with care: the assays were run in different laboratories.
HDAC1: Histone deacetylase 1 (HDAC1, Homo sapiens, UniProt Q13547)
TACR2: Substance-K receptor (TACR2, Homo sapiens, UniProt P21452)
USP8: Ubiquitin carboxyl-terminal hydrolase 8 (USP8, Homo sapiens, UniProt P40818)
Nos1: Nitric oxide synthase 1 (Nos1, Rattus norvegicus, UniProt P29476)
Dipeptidyl peptidase 8: Dipeptidyl peptidase 8 (Homo sapiens, UniProt Q6V1X1)

Structure (SMILES)	target	read-out	action	technique	tested at	inhibition
O=C(CNC(=O)c1coc(-c2ccccc2O)n1)Nc1ccccc1	HDAC1	enzyme activity	inhibitor		20 µM	26%
CN(CCN1CCC(OC(=O)Nc2ccccc2-c2ccccc2)CC1)C(=O)c1ccc(CN2CCC(C(N)=O)CC2)cc1	TACR2	ligand displacement		radioligand	1 µM	1%
CCOC(=O)c1ccc(OC(=O)CCCCCNC(=N)N)cc1	USP8	enzyme activity	inhibitor		10 µM	0%
Cn1cc(-c2cc(F)cc(N3CCn4c(cc5c4CCCC5)C3=O)c2CO)cc(Nc2ccc(N3CCN(C4COC4)CC3)cn2)c1=O	Protein kinase C alpha type (PRKCA, Homo sapiens, UniProt P17252)	enzyme activity	inhibitor		0.1 µM	-11%
C[C@H](C(=O)N[C@H]1COc2ccccc2[C@@H]1S(C)(=O)=O)c1ccc(F)cc1	Nos1	enzyme activity	inhibitor		10 µM	6%
Cn1cc(-c2cccc(N3CCc4c(sc5c4CC(C)(C)C5)C3=O)c2CO)cc(Nc2ccncn2)c1=O	Testis-specific serine/threonine-protein kinase 2 (TSSK2, Homo sapiens, UniProt Q96PF2)	enzyme activity	inhibitor		1 µM	2%
COc1cc(Nc2ncc(F)c(Nc3ccc4c(n3)NC(=O)C(C)(C)O4)n2)cc(OC)c1OC	Cyclin-dependent kinase 11B (CDK11B, Homo sapiens, UniProt P21127)	binding		competition with immobilised ligand	10 µM	0%
CN(C)C(=O)COC(=O)Cc1ccc(OC(=O)c2ccc(NC(=N)N)cc2)cc1	Dipeptidyl peptidase 8	enzyme activity	inhibitor		10 µM	8%
C#Cc1n[nH]c2c(-c3cn([C@@H](C)c4ccccc4)c(=O)[nH]c3=O)cc(F)cc12	Tyrosine-protein kinase Yes (YES1, Homo sapiens, UniProt P07947)	enzyme activity	inhibitor		0.1 µM	-3.5%
CCN(CC)CCCC[C@H](NC(=O)[C@H](CC(C)C)NC(=O)[C@H](C)NC(=O)[C@H](Cc1ccccc1)NC(=O)c1ccc(C(C)(C)C)cc1)C(=O)N[C@@H](CO)C(=O)OC	TACR2	ligand displacement		radioligand	10 µM	75%
c1ccc(C(NCCNC(c2ccccc2)c2ccccc2)c2ccccc2)cc1	Nos1	enzyme activity	inhibitor		10 µM	6%
N#Cc1ccc(NCCNCC(=O)N2N=CCC2C#N)nc1 (stereo not shown)	Dipeptidyl peptidase 8	enzyme activity	inhibitor		100 µM	81%
O=C(CCCCCCC(=O)Nc1ccccc1)NO	HDAC1	enzyme activity	inhibitor		0.1 µM	66.3%
O=c1ccc2ccc3occc3c2o1	Histone deacetylase 8 (HDAC8, Homo sapiens, UniProt Q9BY41)	enzyme activity	inhibitor		10 µM	33.9%
N=C(N)c1ccc2cc(OC(=O)c3ccc(N=C(N)N)cc3)ccc2c1	USP8	enzyme activity	inhibitor		10 µM	5%
C#Cc1n[nH]c2c(-c3cn(C(C)c4ccccn4)c(=O)[nH]c3=O)cc(F)cc12 (stereo not shown)	Glycogen synthase kinase-3 alpha (GSK3A, Homo sapiens, UniProt P49840)	enzyme activity	inhibitor		1 µM	4.6%
